Laboratory results published in publication PMC10088587 (Archives of Microbiology, 2023).
Converted amounts (≈) assume the structure as drawn. Counter-ions that a name gives are not always drawn.

Tests used:
[1] = Critical micelle concentration; assay type: physicochemical
[2] = test system: H1N1-induced apoptosis in MDCK cells; assay type: cell-based
MDCK cells [3] = assay type: cell-based
MDCK cells [4] = test: Cytotoxicity assay; assay type: cell-based; settings: 48 h, MTT; for NCTC (EC50): NCTC was selected as EC50 (HA test)
In short: (§1)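 MDCK cells seeded at 3×10^4/well in 10% FBS and grown 24 h at 37 °C to semi-confluency. Exposed 48 h to twofold dilutions of test compound (2.5 to 0.001 mg/ml), 4 wells per dilution. MTT for 2–3 h at 37 °C in the dark, formazan dissolved in DMSO, OD read at 540 nm, viability taken as % of untreated control. CC50 read from dose-response curves.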

[5] = test system: influenza A/PR/8/34 (H1N1) virus; assay type: cell-based
[6] = molecular target: virus surface HA glycoprotein (Influenza A virus, UniProt P03452); test: Hemagglutination inhibition assay; assay type: biochemical; settings: twofold dilutions from CC50, 4 HA unit of virus, 1% cRBC
Cytotoxicity assay = assay type: cell-based; settings: dog, MDCK cells
In short: as §1

virus surface HA glycoprotein, sequence (P03452 18-342 limits assumed): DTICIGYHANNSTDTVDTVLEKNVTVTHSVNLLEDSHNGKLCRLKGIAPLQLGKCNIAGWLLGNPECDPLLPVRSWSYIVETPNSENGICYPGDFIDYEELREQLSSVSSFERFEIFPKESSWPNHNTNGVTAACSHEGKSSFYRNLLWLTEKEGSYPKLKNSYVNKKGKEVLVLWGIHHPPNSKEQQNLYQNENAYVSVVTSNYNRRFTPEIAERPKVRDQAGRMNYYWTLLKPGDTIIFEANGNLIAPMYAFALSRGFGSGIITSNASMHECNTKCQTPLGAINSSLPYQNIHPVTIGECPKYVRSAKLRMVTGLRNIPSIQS
virus surface HA glycoprotein, sequence (P03452 344-565 limits assumed): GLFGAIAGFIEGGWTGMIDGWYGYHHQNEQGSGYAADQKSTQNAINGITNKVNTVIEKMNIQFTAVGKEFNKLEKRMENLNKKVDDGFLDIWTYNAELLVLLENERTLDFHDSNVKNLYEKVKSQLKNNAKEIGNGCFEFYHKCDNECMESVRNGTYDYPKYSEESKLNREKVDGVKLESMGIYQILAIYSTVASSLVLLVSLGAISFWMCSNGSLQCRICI

Row | SMILES | CMC (critical micelle concentration) [1] | Apoptosis evaluation (%), Q4 healthy cells [2] [%] | CC50 (MDCK cells [4]) [µg/mL] | NCTC (EC50) (MDCK cells [4]) [µg/mL] | Log HA decrement (mean ± SD), Co-pen [5] [logs] | other results
1 | CCCCCCCCCCCCCCCC[N+](C)(C)CCCCCCCCCC[N+](C)(C)CCCCCCCCCCCCCCCC.[Br-].[Br-] [GSF, Decamethylene-1,10-bis(N,N-dimethyl-N-hexadecylammonium bromide)] | 0.032 | 70.50 | 8.8 ± 0.0 | 1.7 ± 0.5 | – | Apoptosis evaluation (%), Q4 healthy cells (MDCK cells [3]): 82.950 ± 8.132%
2 | CCCCCCCCCCCCCCCCCC[N+](C)(C)CCCCCCCCCC[N+](C)(C)CCCCCCCCCCCCCCCCCC.[Br-].[Br-] [GSI, Decamethylene-1,10-bis(N,N-dimethyl-N-octadecylammonium bromide)] | 0.0213 | 77.90 | 16.4 ± 0.0 | 2.6 ± 1.5 | – | Apoptosis evaluation (%), Q4 healthy cells (MDCK cells [3]): 84.850 ± 1.202%
3 | CCCCCCCCCCCCCCCC[N+](C)(C)CCCCCCCCCCCC[N+](C)(C)CCCCCCCCCCCCCCCC.[Br-].[Br-] [GSG, Dodecamethylene-1,12-bis(N,N-dimethyl-N-hexadecylammonium bromide)] | 0.022 | 70.10 | 11.9 ± 0.0 | 1.7 ± 1.3 | – | –
4 | CCCCCCCCCCCCCCCCCC[N+](C)(C)Cc1ccc(C[N+](C)(C)CCCCCCCCCCCCCCCCCC)cc1.[Br-].[Br-] [GSK, 1,4-phenylene-bis(methylene) bis (N,N-dimethyl-N-octadecylammonium bromide)] | 0.29 | – | 1229.2 ± 0.0 | 307.3 ± 0.0 | – | –
5 | CCCCCCCCCCCC[N+](C)(C)CCCCCC[N+](C)(C)CCCCCCCCCCCC.[Br-].[Br-] [GSE, Hexamethylene-1,6-bis (N,N-dimethyl-N-dodecylammonium bromide)] | 0.98 | – | 3.4 ± 0.0 | 0.9 ± 0.5 | – | Apoptosis evaluation (%), Q3 early apoptosis [2]: 54.10%
6 | CCCCCCCCCCCC[N+](C)(C)CCCCCCCCCC[N+](C)(C)CCCCCCCCCCCC.[Br-].[Br-] [GSC, Decamethylene-1,10-bis(N,N-dimethyl-N-dodecylammonium bromide)] | 0.63 | 37.50 | 4.0 ± 0.0 | 1.2 ± 0.6 | 6.5 | Log HA decrement (mean ± SD), Pre-pen [5]: 4.5 logs; Apoptosis evaluation (%), Q4 healthy cells (MDCK cells [3]): 37.500 ± 9.900%
7 | CCCCCCCCCCCC[N+](C)(C)CCOCC[N+](C)(C)CCCCCCCCCCCC.[Br-].[Br-] [GSD, 3-oxa-1,5-pentane-bis(N,N-dimethyl-N-dodecylammonium bromide)] | 1.047 | – | 4.9 ± 0.1 | 1.7 ± 0.6 | – | Log HA decrement (mean ± SD), Post-pen [5]: 5.5 logs; Apoptosis evaluation (%), Q2 late apoptosis [2]: 46.70%
8 | CCCCCCCCCCCC[N+](C)(C)CCCNCCC[N+](C)(C)CCCCCCCCCCCC.[Br-].[Br-] [GSB, 4-aza-1,7-heptane-bis(N,N-dimethyl-N-dodecylammonium bromide)] | 1.047 | – | 1.9 ± 0.1 | 0.7 ± 0.3 | – | Apoptosis evaluation (%), Q2 late apoptosis [2]: 49.50%
9 | CCC(CC)O[C@@H]1C=C(C(=O)O)C[C@H](N)[C@H]1NC(C)=O [Ose, oseltamivir carboxylate, reference compound] | – | – | 788.5 ± 6.0 (≈ 2770 µM) | 394.2 ± 0.0 | 8 | Log HA decrement (mean ± SD), Post-pen [5]: 8 logs; Log HA decrement (mean ± SD), Pre-pen [5]: 8 logs; Dilution to give HI + [6]: 1st
10 | CCCCCCCCCCCCCCCC[N+](C)(C)Cc1ccc(C[N+](C)(C)CCCCCCCCCCCCCCCC)cc1.[Br-].[Br-] [GSH, 1,4-phenylene-bis(methylene)bis (N,N-dimethyl-N-hexadecylammonium bromide)] | 0.48 | 68.05 | 522.2 ± 0.0 | 36.7 ± 28.6 | – | –
11 | CCCCCCCCCCCCCCCCCC[N+](C)(C)CCCCCCCCCCCC[N+](C)(C)CCCCCCCCCCCCCCCCCC.[Br-].[Br-] [GSJ, Dodecamethylene-1, 12-bis (N, N-dimethyl-N-octadecylammonium bromide)] | 0.0331 | 68.75 | 48.6 ± 0.0 | 0.6 ± 0.2 | – | –
12 | CCCCCCCCCCCCCCCC[N+](C)(C)CCCCCC[N+](C)(C)CCCCCCCCCCCCCCCC.[Br-].[Br-] [GSA, Hexamethylene-1,6-bis(N,N-dimethyl-N-hexadecylammonium bromide)] | 0.034 | 54.85 | 7.7 ± 0.0 | 2.6 ± 1.7 | 6.5 | –
13 | NC12CC3CC(CC(C3)C1)C2 [Ama, amantadine hydrochloride, reference compound] | – | – | – | – | 7 | CC50 at 48 h (Cytotoxicity assay): 197 ± 1.5 µg/mL; EC50 at 48 h (Cytotoxicity assay): 98.5 µg/mL
